Screening data as filed in PubChem.
MT stabilizer: microtubule stabilization, imaging screen; HeLa tubulin immunostaining HCS, 24 h; share of cells brighter than vehicle mean+2SD; % tubulin-high responders, % at 10 µM; 200,000 tested, 0.83% active; AID 2205;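 active = plate Z-score above 3 for both tubulin-high and condensed-nucleus cell shares, with cell loss under 80%, at 10 µM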;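 also: anti alpha tubulin signal scored within the nucleus-defined area of each cell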
NPY-Y1 PAM-ag: human NPY-Y1 potentiation or agonism, primary screen | P25929 | NPY-Y1 expressing cells, potentiator/agonist activation | activation, % at 3.6 µM | 220,000 tested, 0.37% active | AID 1304; in the data active = activation above about 33%, passing the limit was not always enough;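 also: cells stimulated with NPY at EC10 then isoproterenol at EC100; 0% = low agonist plus stimulus and 100% = saturating agonist plus stimulus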
Target sequence (P25929 whole entry, looked up): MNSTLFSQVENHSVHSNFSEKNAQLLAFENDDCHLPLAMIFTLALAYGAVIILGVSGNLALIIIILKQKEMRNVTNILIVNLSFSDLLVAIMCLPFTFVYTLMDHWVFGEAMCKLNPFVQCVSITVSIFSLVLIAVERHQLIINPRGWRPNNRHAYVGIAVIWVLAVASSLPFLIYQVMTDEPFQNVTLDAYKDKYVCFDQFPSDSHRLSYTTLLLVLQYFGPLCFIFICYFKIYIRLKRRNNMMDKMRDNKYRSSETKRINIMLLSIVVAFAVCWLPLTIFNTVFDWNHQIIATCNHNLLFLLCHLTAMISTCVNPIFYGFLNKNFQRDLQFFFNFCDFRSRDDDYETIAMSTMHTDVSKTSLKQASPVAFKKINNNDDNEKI
NPY Y1 blocker: antagonists of human neuropeptide Y receptor Y1; 200,000 tested, 1% active; P25929; inhibition, % at 3.6 µM; HEK293-CNG Y1 cells, membrane potential fluorescence; NPY at EC95, then isoproterenol;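 active = inhibition above the campaign mean inhibition of all tested compounds plus 3 SD, cut at about 20% in these data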;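 also: 0% = DMSO wells given NPY plus isoproterenol and 100% = isoproterenol alone without NPY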
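System: HEK293 cells with Y1 receptor plus CNG channel / Probe or stimulus: NPY 25 nM then isoproterenol 1 µM plus Ro 20-1724 25 µM / Compound: one concentration, 3.6 µM, in 0.4% DMSO / Schedule: compound incubation 1 h at room temperature, readout 45 min post-stimulation / Measured by: membrane potential fluorescence / Read-out: % inhibition of NPY effect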
NPY-Y2 antag: NPY-Y2 (human) receptor antagonism | P49146 | inhibition, % at 2.7 µM | AID 793 | 140,000 tested, 0.99% active | NPY-Y2 expressing cells, antagonist mode; in the data active = inhibition above about 17%;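 also: 0% = vehicle with agonist challenge and 100% = reference antagonist with challenge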
NPY-Y2 PAM-ag: human NPY-Y2 potentiation or agonism, primary screen; P49146; cells expressing NPY-Y2, potentiator/agonist read-out; activation, % at 3.6 µM; 220,000 tested, 0.45% active; in the data active = activation above about 27%;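 also: cells stimulated with NPY near EC25 plus isoproterenol at EC100; 0% = vehicle plus submaximal agonist and 100% = vehicle plus saturating agonist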
bCat nuc transl: alters nuclear translocation of beta-catenin in HeLa cells; immunofluorescence imaging; nuclear translocation activity, % at 5 µM; 190,000 tested, 0.3% active; AID 1665;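 active = nuclear translocation activity above 50% at 5 µM, with a well cell count of 50 or more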;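 also: per-cell ratio of nuclear to cytoplasmic median beta-catenin stain intensity; plate controls were DMSO negative control for no effect and GSK-3 inhibitor IX positive control for full effect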
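Test system: human HeLa cell line; Doses: 5 µM primary, 0.02–20 µM confirmation; Incubation: 24 h compound exposure, 37°C; Detection: beta-catenin immunofluorescence imaging with DAPI; Read-out: beta-catenin nuclear/cytoplasmic ratio, % activation.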
An asterisk follows results filed as active; nt = no result given. Only some compounds are listed: those with a hit (about 2.6% of all), similar ones and a draw of the others.

SMILES | MT stabilizer | NPY-Y1 PAM-ag | NPY Y1 blocker | NPY-Y2 antag | NPY-Y2 PAM-ag | bCat nuc transl
N=c1n(Cc2ccccc2)c2ccccc2n1CC(O)COc1ccc(Cl)cc1Cl (centres undefined) | 22 | -23 | 8 | nt | -16 | 28
O=C1NC[C@H](c2ccccc2)N(CCc2cccc(F)c2)C1=O | nt | nt | nt | nt | nt | 0
CCC(c1nnnn1Cc1ccco1)N1CCN(c2cc(Cl)ccc2C)CC1 (centres undefined) | 2 | -28 | 27* | 28* | -12 | -1
CCN(CC1COc2ccccc2O1)C(=S)Nc1ccccc1 (centres undefined) | 3 | 46* | -2 | 6 | -4 | 1
COc1ccc(CCNC(=O)c2c(N)no[n+]2[O-])cc1OC | 2 | 6 | 5 | nt | 5 | -4
OCCN1CCN(c2nc(NCc3ccco3)c3ccccc3n2)CC1 | 3 | -40 | 12 | 7 | -19 | 0
COc1cc(/C=C/C(=O)c2ccc(O)cc2)ccc1OCC#N | 11* | 20 | 3 | 1 | 8 | -2
COc1ccc(N(C)C(=S)Oc2ccc(C(=O)Nc3ccccc3)cc2)cc1 | 44* | 7 | -4 | 4 | 12 | -2
Cc1ccc(-c2[nH]nc3c2C(c2ccoc2)C(C#N)=C(N)O3)cc1C (centres undefined) | 4 | -16 | 110* | 87* | -8 | -2
Cc1ccc(O)c(C2=NCCNC(C(F)(F)F)=C2)c1 | 2 | 20 | -2 | 1 | 1 | nt
CC1(C)C2CCC1(CS(=O)(=O)Nc1ccccc1)C(=O)C2 (centres undefined) | 2 | 3 | 5 | nt | 0 | 1
Cc1nc(N2CCN(C(=O)c3ccco3)CC2)c2oc3ccccc3c2n1 | nt | nt | nt | nt | nt | -1
COc1ccc(C(C)=O)cc1COc1ccc(-n2cnnn2)cc1 | 3 | 2 | -7 | -2 | -11 | -9
COc1ccccc1C(=O)N1c2ccccc2Sc2ccccc21 | 11* | 12 | 4 | 4 | 9 | 14
COc1ccc(/C=C/c2nc3ccccc3n2C)cc1 | 3 | -4 | 7 | nt | -6 | -2
COC(=O)CSc1nc(C)c2c(n1)CCCC2 | 3 | 12 | 2 | nt | 4 | 0
COc1cc2c(cc1OC)C(c1cccc([N+](=O)[O-])c1)N(C(=O)c1ccc(F)cc1)CC2 (centres undefined) | 5 | -27 | 32* | 33* | -2 | -1
Cc1[nH]nc(-c2ccc(O)cc2O)c1-c1ccc(Cl)cc1 | 4 | 21 | -12 | -1 | 48* | 4
CC(C)CNC(=O)c1oc2ccccc2c1COc1ccccc1 | 4 | -29 | 15 | 3 | -6 | -4
O=C(NCCCN1CCOCC1)C(=O)N/N=C/c1c2ccccc2cc2ccccc12 | 22* | -4 | -3 | 2 | -10 | 5
O=C(NCc1ccco1)c1ccc(CNc2c(N3CCCCC3)c(=O)c2=O)cc1 | 3 | -1 | 2 | 2 | -3 | 5
O=C(N/N=C\c1cc(Br)cs1)C1COc2ccccc2O1 (centres undefined) | 43* | -4 | 3 | 3 | -20 | 1
CCOC(=O)c1c(-c2ccccc2)oc2ccc(O)c(CN3CCCC3)c12 | 3 | -43 | 39* | 23* | -44 | -1
Cc1ccc(-c2cc(C(=O)Nc3ccc(S(=O)(=O)Nc4ncccn4)cc3)[nH]n2)c(O)c1C | nt | 14 | nt | nt | 16 | 0
O=C(N/N=C/c1ccc2c(c1)OCO2)C1COc2ccccc2O1 (centres undefined) | 41* | -9 | -1 | 6 | -11 | -2
SMILES | MT stabilizer | NPY-Y1 PAM-ag | NPY Y1 blocker | NPY-Y2 antag | NPY-Y2 PAM-ag | bCat nuc transl
Cc1c(NC(=O)c2cc(-n3cnnc3)ccc2Cl)cccc1-c1nc2ccccc2s1 | 2 | 4 | -3 | -1 | 14 | 2
CC(C)(C)c1ccc(-n2nc(C#N)c(Cl)cc2=O)cc1 | 3 | 67* | 1 | nt | 61* | 0
CCOC(=O)c1cc(-c2ccc(OC)cc2)nc2c1c(C)nn2CCC#N | 2 | -22 | 26* | 20* | -17 | -2
CN(C)S(=O)(=O)c1cccc(NC(=O)c2cc(-c3cccs3)nn2-c2cccc(Cl)c2)c1 | 13* | -58 | 11 | 8 | -33 | 30
COc1ccc(/C=C2\CCCC3C2=NC(=S)NC3c2ccc(OC)cc2)cc1 (centres undefined) | 9 | -20 | -7 | 1 | 1 | 56*
O=C(NNC(=O)c1ccccc1[N+](=O)[O-])Nc1ccc(Cl)cc1 | 3 | 10 | -1 | nt | 15 | -3
Cc1ccc(CSCCNC(=O)CSCc2ccc([N+](=O)[O-])cc2)cc1 | 2 | -21 | 9 | 5 | -10 | 1
O=C(/C=C/c1ccco1)NC(=S)Nc1cccc([N+](=O)[O-])c1 | 15* | -6 | -4 | 10 | 7 | 2
O=C(c1ccco1)N1CCN(c2nc(-c3ccc(F)cc3)cs2)CC1 | 2 | -12 | 11 | 4 | -3 | -4
COc1ccc(Cc2nc(C(=O)Nc3ccc(Cl)cc3)cs2)cc1 | 2 | -32 | 24* | 19* | -29 | -3
COc1ccc(NS(=O)(=O)c2cccc(NC(=O)c3ccc(S(=O)(=O)N4CCCCCC4)cc3)c2)cc1 | 18* | 8 | -4 | -1 | 24 | 0
Cc1ccc2nc(/C(C#N)=C/c3cn[nH]c3-c3ccc(F)cc3)[nH]c2c1 | 36* | 0 | 9 | 1 | -10 | 100*
CCCCCC(=O)Nc1sc(C)c(C)c1C#N | 5 | -17 | -2 | 4 | -7 | 2
COC(=O)CSc1nc(N)c(C#N)c(-c2ccc(O)cc2)c1C#N | nt | 4 | nt | nt | -25 | -1
CC(Cl)C(=O)c1c[nH]c2ccccc12 (centres undefined) | 3 | -15 | -3 | nt | 4 | 0
Cc1ccc(-c2cnc3n2CCCCC3)cc1 | 3 | -4 | -1 | nt | -3 | -3
O=C(Cc1ccccc1)NCc1ccc(-n2cccc2)cc1 | 4 | -10 | 6 | nt | -14 | 52*
COc1ccc(CN(C(=O)c2cccs2)C(C(=O)NC2CCCCC2)c2ccc3ncccc3c2)cc1 (centres undefined) | 4 | -9 | 5 | 2 | 0 | nt
Cc1c(Cc2ccccc2)c(=O)oc2cc(O)cc(O)c12 | 1 | 2 | 0 | nt | 7 | 1
CCN(CC)c1ccc2cc(-c3nc4ccccc4n3C)c(=O)oc2c1 | 29* | 0 | 12 | 15 | 2 | 66*
C/C(=C\C(=O)c1ccc(Br)cc1)NCc1ccc2c(c1)OCO2 | 1 | 12 | 21* | 13 | -8 | 2
COc1ccc(-c2csc(NC(=S)NC(=O)/C=C/c3ccco3)n2)cc1OC | 2 | 12 | -2 | 0 | -8 | 52*
COC(=O)/C=C/c1ccccc1S(=O)(=O)N(Cc1ccccc1)Cc1ccco1 | nt | nt | nt | nt | nt | 74*
